Laboratory results from ChEMBL document CHEMBL1124512, “Synthesis of 3-deazaneplanocin A, a powerful inhibitor of S-adenosylhomocysteine hydrolase with potent and selective in vitro and in vivo antiviral activities” (1989).
Values after ≈ are worked out from the molar mass of the structure shown. Values joined by “and” are separate entries in the source; they are usually repeats but may differ in a detail not shown here. Identical values can stand only once.

Legend:
[1] = Ratio of minimum toxic compound concentration to inhibitory dose against vaccinia viral strain Lederle CA in vero cell line; assay type: functional
Procedure, shortened: (§1)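 Selectivity index is the minimum toxic drug concentration (μg/mL) divided by the ID50 for inhibition of the virus-induced cytopathogenic effect.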

Vaccinia virus [2] = test: Viral rating activity against vaccinia viral strain Lederle CA in vero cell line; assay type: functional, Orthopoxvirus vaccinia
Procedure, shortened: (§2)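 Virus rating is a weighted score combining the degree of inhibition of the virus-induced cytopathogenic effect with the degree of cytotoxicity. USAMRIID ratings were multiplied by 3 to convert them to the Ehrlich scale.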

Mus musculus [3] = test: In vivo anti-viral activity against Vaccinia tailpox mice model at dose 300 mg/kg (tested on 20 mice - Experiment 1); assay type: functional
Vaccinia virus [4] = test: Inhibitory dose against vaccinia viral strain Lederle CA in vero cell line; assay type: functional, Orthopoxvirus vaccinia
Mus musculus [5] = test: In vivo anti-viral activity against Vaccinia tailpox mice model at dose 300 mg/kg (tested on 20 mice - Experiment 2); assay type: functional
Human respirovirus 3 [6] = test: Viral rating activity against Parainfluenza type 3 viral strain Huebner C243 in H.Ep-2 cell line; assay type: functional; procedure, shortened: as §2
[7] = Ratio of minimum toxic compound concentration to inhibitory dose against Parainfluenza type 3 viral strain Huebner C243 in H.Ep-2 cell line; assay type: functional; procedure, shortened: as §1
Human respirovirus 3 [8] = test: Inhibitory dose against Parainfluenza type 3 viral strain Huebner C243 in H.Ep-2 cell line; assay type: functional; details: Human respirovirus 3, HEp-2; read-out: ID50 (the source's name)
[9] = test system: Vesicular stomatitis virus; test: (§3) Viral rating activity against vesicular stomatitis viral strain Indiana in L929 cell line; assay type: functional; procedure, shortened: as §2
[10] = Ratio of minimum toxic compound concentration to inhibitory dose against vesicular stomatitis viral strain Indiana in L929 cell line; assay type: functional; procedure, shortened: as §1
[11] = test system: Vesicular stomatitis virus; test: Inhibitory dose against vesicular stomatitis viral strain Indiana in L929 cell line; assay type: functional
[12] = Ratio of minimum toxic compound concentration to inhibitory dose against yellow fever viral strain Asibi in vero cell line; assay type: functional; procedure, shortened: as §1
[13] = test system: Vesicular stomatitis virus; test: as §3; assay type: functional; procedure, shortened: as §2; remark: listed apart in the source
Yellow fever virus [14] = test: Inhibitory dose against yellow fever viral strain Asibi in vero cell line; assay type: functional; details: read-out: ID50 (the source's name)
Mus musculus [15] = test: In vivo anti-viral activity against Vaccinia tailpox mice model at dose 4 mg/kg (tested on 20 mice - Experiment 2); assay type: functional
Mus musculus [16] = test: In vivo anti-viral activity against Vaccinia tailpox mice model at dose 8 mg/kg (tested on 19 mice - Experiment 2); assay type: functional
Yellow fever virus [17] = test: Viral rating activity against yellow fever viral strain Asibi in vero cell line; assay type: functional; procedure, shortened: as §2
Mus musculus [18] = test: In vivo anti-viral activity against Vaccinia tailpox mice model at dose 8 mg/kg (tested on 20 mice - Experiment 1); assay type: functional
Yellow fever virus [19] = test: Viral rating of activity against yellow fever viral strain Asibi in vero cell line; assay type: functional; procedure, shortened: as §2

Nc1ncnc2c1ncn2[C@@H]1O[C@H](CO)[C@@H](O)[C@@H]1O [VIDARABINE]
Selectivity index [1]: 16.3 and 32.2 and 17.9
VR (Vaccinia virus [2]): 3.7 and 4.2 and 3.6
Protection (Mus musculus [3]): 56%
ID50 (Vaccinia virus [4]): 1 µg/mL and 1.8 µg/mL
IC50 (Vaccinia virus [4]; Orthopoxvirus vaccinia, Vero, read-out: ID50 (the source's name)): 2 µg/mL (≈ 7.48 µM)
Protection (Mus musculus [5]): 88%

NC(=O)c1ncn([C@@H]2O[C@H](CO)[C@@H](O)[C@H]2O)n1 [RIBAVIRIN]
VR (Human respirovirus 3 [6]): 2.5
Selectivity index [7]: 5.7
IC50 (Human respirovirus 3 [8]): 17.5 µg/mL (≈ 71.7 µM)

Nc1nccc2c1ncn2[C@@H]1C[C@H](CO)[C@@H](O)[C@H]1O [3-DEAZAARISTEROMYCIN A]
VR [9]: 3.1 and 3.2 and 3.5 and 3.3
Selectivity index [10]: 3.6 and 3.8 and 7.2

Nc1nccc2c1ncn2C1C=C(CO)C(O)C1O (stereo not drawn) [3-DEAZANEPLANOCIN A]
ID50 [11]: 0.07 µg/mL and 0.2 µg/mL
IC50 ([11]; read-out: ID50 (the source's name)): 0.3 µg/mL (≈ 1.14 µM)
Selectivity index [12]: 0.3
VR [13]: 3.6 and 4.2
VR (Human respirovirus 3 [6]): 3.6
IC50 (Yellow fever virus [14]): 1 µg/mL (≈ 3.81 µM)
VR (Vaccinia virus [2]): 3.1 and 5.4 and 4.5
VR [9]: 4.7
Selectivity index [7]: 2
Protection (Mus musculus [15]): 82%
Protection (Mus musculus [16]): 84%
VR (Yellow fever virus [17]): 2.9
IC50 (Human respirovirus 3 [8]): 0.05 µg/mL (≈ 0.191 µM)
Protection (Mus musculus [18]): 74%

c1c[se]cn1 [SELENAZOLE]
Selectivity index [12]: 1
IC50 (Yellow fever virus [14]): 3.3 µg/mL (≈ 25 µM)
VR (Yellow fever virus [19]): 2.4
